The M2OR odorant receptor database
Positions count from the first letter of the chain named.

Columns and labels:
Conditions in all cases: stereoisomer not certain
OR10S1 (Homo sapiens) = target: T1, OR10S1 (Homo sapiens) (UniProt Q8NGN2)
T1 sequence (whole entry): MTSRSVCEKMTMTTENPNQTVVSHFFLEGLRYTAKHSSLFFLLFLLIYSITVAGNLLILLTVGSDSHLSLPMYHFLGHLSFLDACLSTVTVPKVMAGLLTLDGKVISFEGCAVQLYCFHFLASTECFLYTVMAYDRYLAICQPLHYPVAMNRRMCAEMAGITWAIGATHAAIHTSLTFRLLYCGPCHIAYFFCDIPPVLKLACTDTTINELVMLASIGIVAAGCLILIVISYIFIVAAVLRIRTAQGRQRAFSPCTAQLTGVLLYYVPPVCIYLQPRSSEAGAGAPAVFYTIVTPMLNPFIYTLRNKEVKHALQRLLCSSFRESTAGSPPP
Outline: (§1)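 Whether a receptor–molecule pair is responsive (active) rests on the original authors' judgment that its measured signal was statistically different from baseline. Pairs without that judgment are non-responsive (inactive). Sources used varied assay methods, commonly transient luciferase assays in mammalian cell lines.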

OR10R2 (Homo sapiens) = target: T2, OR10R2 (Homo sapiens) (UniProt Q8NGX6)
T2 sequence (whole entry): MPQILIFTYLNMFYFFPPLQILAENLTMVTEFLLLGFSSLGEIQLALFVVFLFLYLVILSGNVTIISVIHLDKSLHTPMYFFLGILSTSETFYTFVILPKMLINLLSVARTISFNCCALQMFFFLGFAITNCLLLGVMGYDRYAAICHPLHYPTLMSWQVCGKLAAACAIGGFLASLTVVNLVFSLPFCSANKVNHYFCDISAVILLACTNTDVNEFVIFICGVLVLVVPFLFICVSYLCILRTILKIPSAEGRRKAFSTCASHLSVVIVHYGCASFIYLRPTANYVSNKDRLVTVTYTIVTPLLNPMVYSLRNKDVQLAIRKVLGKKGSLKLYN
Outline: as §1

OR10T2 (Homo sapiens) = target: T3, OR10T2 (Homo sapiens) (UniProt Q8NGX3)
T3 sequence (whole entry): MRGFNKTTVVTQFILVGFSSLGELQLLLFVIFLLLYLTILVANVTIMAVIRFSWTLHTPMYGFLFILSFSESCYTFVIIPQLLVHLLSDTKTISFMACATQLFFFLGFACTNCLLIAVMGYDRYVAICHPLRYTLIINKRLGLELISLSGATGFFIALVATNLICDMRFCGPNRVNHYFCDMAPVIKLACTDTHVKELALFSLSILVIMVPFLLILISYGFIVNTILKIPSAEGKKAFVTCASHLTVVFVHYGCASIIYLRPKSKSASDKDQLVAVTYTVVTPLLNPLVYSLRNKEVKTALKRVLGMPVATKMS
Outline: as §1

OR10V1 (Homo sapiens) = target: T4, OR10V1 (Homo sapiens) (UniProt Q8NGI7)
T4 sequence (whole entry): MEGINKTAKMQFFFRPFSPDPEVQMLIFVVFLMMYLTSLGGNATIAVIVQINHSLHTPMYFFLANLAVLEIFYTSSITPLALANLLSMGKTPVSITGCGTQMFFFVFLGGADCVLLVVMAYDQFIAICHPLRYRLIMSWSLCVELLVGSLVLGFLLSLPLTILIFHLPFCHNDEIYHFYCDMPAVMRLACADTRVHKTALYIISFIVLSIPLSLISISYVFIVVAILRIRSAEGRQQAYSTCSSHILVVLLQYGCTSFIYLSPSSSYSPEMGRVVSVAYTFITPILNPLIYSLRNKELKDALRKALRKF
Outline: as §1

OR10W1 (Homo sapiens) = target: T5, OR10W1 (Homo sapiens) (UniProt Q8NGF6)
T5 sequence (whole entry): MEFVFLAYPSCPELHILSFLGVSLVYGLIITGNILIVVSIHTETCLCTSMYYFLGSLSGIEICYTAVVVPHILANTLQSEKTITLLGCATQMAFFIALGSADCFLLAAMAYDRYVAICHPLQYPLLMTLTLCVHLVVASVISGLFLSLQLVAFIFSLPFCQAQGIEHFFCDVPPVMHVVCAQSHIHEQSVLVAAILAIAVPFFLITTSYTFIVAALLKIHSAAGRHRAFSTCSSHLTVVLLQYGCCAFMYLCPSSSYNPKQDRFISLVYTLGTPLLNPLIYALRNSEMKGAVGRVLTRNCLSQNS
Outline: as §1

OR10X1 (Homo sapiens) = target: T6, OR10X1 (Homo sapiens) (UniProt Q8NGY0)
T6 sequence (whole entry): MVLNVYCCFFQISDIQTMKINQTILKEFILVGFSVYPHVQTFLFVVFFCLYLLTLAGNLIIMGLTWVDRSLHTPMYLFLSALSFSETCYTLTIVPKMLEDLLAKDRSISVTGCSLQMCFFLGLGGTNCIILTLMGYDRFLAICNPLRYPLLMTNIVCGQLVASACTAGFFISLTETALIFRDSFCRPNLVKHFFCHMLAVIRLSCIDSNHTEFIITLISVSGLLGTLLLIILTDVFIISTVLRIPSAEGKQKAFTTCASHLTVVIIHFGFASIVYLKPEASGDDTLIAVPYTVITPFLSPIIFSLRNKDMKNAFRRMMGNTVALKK
Outline: as §1

OR10Z1 (Homo sapiens) = target: T7, OR10Z1 (Homo sapiens) (UniProt Q8NGY1)
T7 sequence (whole entry): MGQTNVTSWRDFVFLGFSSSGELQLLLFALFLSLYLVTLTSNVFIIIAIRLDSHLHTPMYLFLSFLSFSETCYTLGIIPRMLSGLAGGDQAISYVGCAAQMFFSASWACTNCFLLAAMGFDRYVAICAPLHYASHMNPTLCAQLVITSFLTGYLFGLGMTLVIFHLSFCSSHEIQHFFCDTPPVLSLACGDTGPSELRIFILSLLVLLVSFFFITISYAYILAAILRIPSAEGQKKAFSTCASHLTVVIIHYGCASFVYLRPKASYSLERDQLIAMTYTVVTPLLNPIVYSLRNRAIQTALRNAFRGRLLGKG
Outline: as §1

OR11A1 (Homo sapiens) = target: T8, OR11A1 (Homo sapiens) (UniProt Q9GZK7)
T8 sequence (whole entry): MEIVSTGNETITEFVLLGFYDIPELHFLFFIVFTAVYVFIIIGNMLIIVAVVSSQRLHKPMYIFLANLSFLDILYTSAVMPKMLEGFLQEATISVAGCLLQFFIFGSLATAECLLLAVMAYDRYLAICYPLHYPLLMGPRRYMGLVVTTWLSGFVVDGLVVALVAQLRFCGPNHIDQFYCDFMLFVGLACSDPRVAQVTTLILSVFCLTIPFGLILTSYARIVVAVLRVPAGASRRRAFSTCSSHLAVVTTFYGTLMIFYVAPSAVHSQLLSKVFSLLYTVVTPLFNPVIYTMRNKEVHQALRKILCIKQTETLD
Outline: as §1

OR11G2 (Homo sapiens) = target: T9, OR11G2 (Homo sapiens) (UniProt Q8NGC1)
T9 sequence (whole entry): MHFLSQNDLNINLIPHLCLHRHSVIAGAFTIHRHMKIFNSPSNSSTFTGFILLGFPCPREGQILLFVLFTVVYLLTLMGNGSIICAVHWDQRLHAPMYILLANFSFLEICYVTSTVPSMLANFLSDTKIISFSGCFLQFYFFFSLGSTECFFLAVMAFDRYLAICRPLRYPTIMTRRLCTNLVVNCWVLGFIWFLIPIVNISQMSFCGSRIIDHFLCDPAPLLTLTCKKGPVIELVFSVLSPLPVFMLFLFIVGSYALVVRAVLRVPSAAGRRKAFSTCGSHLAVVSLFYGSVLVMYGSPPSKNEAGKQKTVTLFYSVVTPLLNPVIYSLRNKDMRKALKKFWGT
Outline: as §1

OR11H1 (Homo sapiens) = target: T10, OR11H1 (Homo sapiens) (UniProt Q8NG94)
T10 sequence (whole entry): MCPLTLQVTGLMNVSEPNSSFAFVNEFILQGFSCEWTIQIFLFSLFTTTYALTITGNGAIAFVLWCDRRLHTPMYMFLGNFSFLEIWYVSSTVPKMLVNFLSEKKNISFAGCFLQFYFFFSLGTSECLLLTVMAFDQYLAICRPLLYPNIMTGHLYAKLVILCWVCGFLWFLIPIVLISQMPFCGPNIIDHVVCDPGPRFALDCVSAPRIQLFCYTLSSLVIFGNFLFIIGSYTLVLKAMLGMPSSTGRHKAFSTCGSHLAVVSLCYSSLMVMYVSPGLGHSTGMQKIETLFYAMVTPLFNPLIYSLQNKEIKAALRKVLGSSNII
Outline: as §1

OR11H12 (Homo sapiens) = target: T11, OR11H12 (Homo sapiens) (UniProt B2RN74)
T11 sequence (whole entry): T10 sequence (whole entry) with S33T, R68W, Y156C, M240V
Outline: as §1

OR11H2 (Homo sapiens) = target: T12, OR11H2 (Homo sapiens) (UniProt Q8NH07)
T12 sequence (whole entry): T10 sequence (whole entry) with Q7H, T49I, M181K, R199L, M240V, S269P
Outline: as §1

OR11H4 (Homo sapiens) = target: T13, OR11H4 (Homo sapiens) (UniProt Q8NGC9)
T13 sequence (whole entry): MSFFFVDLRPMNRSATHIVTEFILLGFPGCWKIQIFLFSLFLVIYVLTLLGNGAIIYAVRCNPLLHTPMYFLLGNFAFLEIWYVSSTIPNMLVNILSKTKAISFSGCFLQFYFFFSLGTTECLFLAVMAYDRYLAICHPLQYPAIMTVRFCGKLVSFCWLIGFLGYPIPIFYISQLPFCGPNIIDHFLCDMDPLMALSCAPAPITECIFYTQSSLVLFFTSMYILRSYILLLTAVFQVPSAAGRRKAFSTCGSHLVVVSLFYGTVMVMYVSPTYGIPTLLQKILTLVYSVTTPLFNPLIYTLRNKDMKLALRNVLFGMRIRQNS
Outline: as §1

OR11H6 (Homo sapiens) = target: T14, OR11H6 (Homo sapiens) (UniProt Q8NGC7)
T14 sequence (whole entry): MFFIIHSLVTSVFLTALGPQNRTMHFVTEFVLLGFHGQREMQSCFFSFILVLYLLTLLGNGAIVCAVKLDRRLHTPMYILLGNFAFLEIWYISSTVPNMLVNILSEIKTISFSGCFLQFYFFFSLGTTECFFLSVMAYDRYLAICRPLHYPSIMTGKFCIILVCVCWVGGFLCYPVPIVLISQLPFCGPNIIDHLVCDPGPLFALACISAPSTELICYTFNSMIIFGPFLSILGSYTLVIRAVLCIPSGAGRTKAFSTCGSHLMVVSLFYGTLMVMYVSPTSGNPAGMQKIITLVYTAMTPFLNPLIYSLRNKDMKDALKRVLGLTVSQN
Outline: as §1

OR11L1 (Homo sapiens) = target: T15, OR11L1 (Homo sapiens) (UniProt Q8NGX0)
T15 sequence (whole entry): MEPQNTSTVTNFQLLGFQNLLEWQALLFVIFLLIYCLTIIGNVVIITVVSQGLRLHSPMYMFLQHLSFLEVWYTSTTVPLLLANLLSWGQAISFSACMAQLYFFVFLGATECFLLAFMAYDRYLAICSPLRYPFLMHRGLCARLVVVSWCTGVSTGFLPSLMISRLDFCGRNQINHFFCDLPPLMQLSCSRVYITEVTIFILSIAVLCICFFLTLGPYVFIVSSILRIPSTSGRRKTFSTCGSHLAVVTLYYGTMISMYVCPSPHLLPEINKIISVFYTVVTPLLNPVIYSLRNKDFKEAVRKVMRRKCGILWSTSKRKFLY
Outline: as §1

OR12D2 (Homo sapiens) = target: T16, OR12D2 (Homo sapiens) (UniProt P58182)
T16 sequence (whole entry): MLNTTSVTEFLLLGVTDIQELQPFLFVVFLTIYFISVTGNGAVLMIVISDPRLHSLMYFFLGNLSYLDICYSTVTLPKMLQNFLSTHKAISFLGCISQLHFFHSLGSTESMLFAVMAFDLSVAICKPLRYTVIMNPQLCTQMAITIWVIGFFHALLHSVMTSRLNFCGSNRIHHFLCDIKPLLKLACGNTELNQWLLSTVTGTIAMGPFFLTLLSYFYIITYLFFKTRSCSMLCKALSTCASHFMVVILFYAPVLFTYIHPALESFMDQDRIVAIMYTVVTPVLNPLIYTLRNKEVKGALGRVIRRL
Outline: as §1

OR12D3 (Homo sapiens) = target: T17, OR12D3 (Homo sapiens) (UniProt Q9UGF7)
T17 sequence (whole entry): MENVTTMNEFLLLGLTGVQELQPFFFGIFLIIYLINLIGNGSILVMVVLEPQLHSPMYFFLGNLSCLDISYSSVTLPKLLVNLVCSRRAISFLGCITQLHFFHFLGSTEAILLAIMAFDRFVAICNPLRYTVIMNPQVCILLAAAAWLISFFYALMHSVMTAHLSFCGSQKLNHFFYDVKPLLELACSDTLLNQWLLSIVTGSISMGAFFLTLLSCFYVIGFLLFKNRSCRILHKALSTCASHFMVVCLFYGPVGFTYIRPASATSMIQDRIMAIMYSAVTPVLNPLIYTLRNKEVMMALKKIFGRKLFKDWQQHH
Outline: as §1

OR13A1 (Homo sapiens) = target: T18, OR13A1 (Homo sapiens) (UniProt Q8NGR1)
T18 sequence (whole entry): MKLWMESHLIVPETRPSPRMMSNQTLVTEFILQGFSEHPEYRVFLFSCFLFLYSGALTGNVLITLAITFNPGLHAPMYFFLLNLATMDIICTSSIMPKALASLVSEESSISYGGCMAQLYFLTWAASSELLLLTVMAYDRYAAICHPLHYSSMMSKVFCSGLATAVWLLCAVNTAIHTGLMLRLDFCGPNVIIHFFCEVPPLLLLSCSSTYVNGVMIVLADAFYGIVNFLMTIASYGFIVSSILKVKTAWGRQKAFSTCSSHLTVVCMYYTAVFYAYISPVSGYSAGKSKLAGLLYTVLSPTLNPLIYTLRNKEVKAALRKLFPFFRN
Outline: as §1

Measured: odorant receptor agonist call;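 note: active if original authors judged signal statistically different from baseline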

CC(C=O)Cc1ccc(C(C)(C)C)cc1 (stereo not given)
active: OR10S1 (Homo sapiens)

CCCCCCCCCCCCCCCCCC(=O)[O-].[H+]
inactive: OR10S1 (Homo sapiens)

Cc1cnc(C)c(C)n1
inactive: all assays above
